This is an account of results in ChEMBL document CHEMBL1132456 (J Med Chem, 1999).

A value given as a limit tells only on which side of the number the result lay.

The target of data set [1] is Human immunodeficiency virus type 1 reverse transcriptase (Human immunodeficiency virus 1, UniProt Q72547, Y188L). The data set is described as follows: In vitro inhibitory activity against HIV-1 mutant Reverse transcriptase containing the single amino acid substitution Y188L. The essentials: (§1)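 Template poly(rA):oligo(dT) (0.3 μM 3'-OH ends) with 10 μM [3H]dTTP, incubated at 37 °C. Acid-precipitable counts taken on filters. Inhibitor spanned 0.2–5 Ki. Ki came from Lineweaver–Burk and Dixon plots, triplicate runs.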

A short description of data set [2]: The compound was tested for cytotoxicity against Human Lymphocytes. To be noted: read-out: TC50 (the source's name). An outline of the steps:
(§2)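 Cells seeded in 96-well plates: human PHA-stimulated lymphocytes 20 000, 3T3 10 000, NSO 3 000, Daudi 300 per well. Graded compound concentrations added 12 h after plating; 48 h exposure. MTT (5 mg/mL stock) added for 2 h at 37 °C, then SDS/DMF extraction buffer overnight. OD read at 570 nm, blank subtracted, reported as OD × 1000.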

Data set [3] is described as follows: […] index values calculated at 50% viral activity using mutually nonexclusive forms of equation. The essentials: (§3)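 Chou–Talalay multiple drug effect analysis of compound combined with AZT in acutely HIV-infected C8166 cells. Combination index computed at 50% effect under the mutually exclusive or mutually nonexclusive assumption.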
The target in data set [4] is Human immunodeficiency virus type 1 reverse transcriptase (Human immunodeficiency virus 1, UniProt Q72547, V106A). As to the kind of experiment: In vitro inhibitory activity against HIV-1 mutant Reverse transcriptase containing the single amino acid substitution V106A. The essentials: as §1
In data set [5] the test system is Human immunodeficiency virus 3. As to the kind of experiment: (§4) The compound was tested for inhibition against HIV-III B from C8 166 cell lines. The format is functional, organism-based. The conditions noted are these: Human immunodeficiency virus 1, IIIB, C8166. The essentials: (§5)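 C8166 cells at 90 × 10³ cells/mL infected with 100 TCID₅₀ HIV with or without compound for 2 h at 37 °C. Cells washed, replated at 35 × 10³ cells/200 μL, and kept 5 days with drug. Cytopathic protection and toxicity both read by MTT (OD 490/650 nm). EC₅₀ and IC₅₀ from median effect equation; SI = IC₅₀/EC₅₀.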

A short description of data set [6]: The compound was tested for cytotoxicity against NSO murine cell line. It counts as cell-based. To be noted: mouse, NSO cells; read-out: TC50 (the source's name). An outline of the steps: as §2
The subject of data set [7] is Human immunodeficiency virus 3. The data set is described as follows: The compound was tested in presence of AZT for Anti-viral of compound in C8166 cells infected with HIV-IIIB. It counts as functional, organism-based. To be noted: Human immunodeficiency virus 1, IIIB. The essentials: (§6)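 C8166 cells at 90 × 10³ cells/mL exposed to 100 TCID₅₀ HIV with or without drug (alone, or together with AZT) for 2 h at 37 °C, 5% CO₂. Cells then washed and replated at 35 × 10³ cells/200 μL and cultured 5 days with the same drug levels. Protection from cytopathic effect read by MTT at 490/650 nm; EC₅₀ from median effect equation.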

The test system of data set [8] is Human immunodeficiency virus 3. The data set is described as follows: The compound was tested for Anti-viral activity of AZT with compound in C8166 cells infected with HIV-IIIB. The format is functional, organism-based. To be noted: Human immunodeficiency virus 1, IIIB. The essentials: as §6
The test system of data set [9] is Human immunodeficiency virus 1. The data set is described as follows: (§7) The compound was tested for inhibition against HIV-1 from CEM-SS cell lines. It counts as functional, organism-based. To be noted: Human immunodeficiency virus 1, CEM-SS. An outline of the steps: (§8)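 Testing by the NCI AIDS Antiviral Screening Program: protection of HIV-1-infected CEM-SS T4 lymphocytes from cell death, run alongside an AZT control. EC₅₀ is the concentration giving 50% survival of infected cells relative to uninfected untreated controls. IC₅₀ is the concentration giving 50% survival of uninfected cells. SI = IC₅₀/EC₅₀.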

For data set [10], the target named is Human immunodeficiency virus type 1 reverse transcriptase (Human immunodeficiency virus 1, UniProt Q72547, Y181I). The data set is described as follows: In vitro inhibitory activity against HIV-1 mutant Reverse transcriptase containing the single amino acid substitution Y181I. The essentials:
as §1

The target in data set [11] is Human immunodeficiency virus type 1 reverse transcriptase (Human immunodeficiency virus 1, UniProt Q72547, L100I). As to the kind of experiment: In vitro inhibitory activity against HIV-1 mutant Reverse transcriptase containing the single amino acid substitution L100I. An outline of the steps:
as §1

Data set [12] can be described thus: The compound was tested for cytotoxicity against 3T3 fibroblast murine cell line. It counts as cell-based. To be noted: mouse, NIH3T3 fibroblast cells; read-out: TC50 (the source's name). An outline of the steps:
as §2

Data set [13] in a line: […] index values calculated at 50% viral activity using mutually exclusive forms of equation. The essentials:
as §3

Data set [14] deals with Human immunodeficiency virus 3. The data set is described as follows: The compound was tested for Anti-viral activity of compound alone in C8166 cells infected with HIV-IIIB. It counts as functional, organism-based. The conditions noted are these: Human immunodeficiency virus 1, IIIB. An outline of the steps:
as §6

Data set [15] is described as follows: The compound was tested for cytotoxicity against Daudi human cell line. The format is cell-based. The conditions noted are these: Daudi cells, read-out: TC50 (the source's name). An outline of the steps: as §2
For data set [16], the target named is Human immunodeficiency virus type 1 reverse transcriptase (Human immunodeficiency virus 1, UniProt Q72547). As to the kind of experiment: In vitro inhibitory activity against HIV-1 wild type reverse transcriptase (RT).
The target in data set [17] is Human immunodeficiency virus type 1 reverse transcriptase (Human immunodeficiency virus 1, UniProt Q72547, K103N). The data set is described as follows: In vitro inhibitory activity against HIV-1 mutant Reverse transcriptase containing the single amino acid substitution K103N. The essentials:
as §1

The subject of data set [18] is C8166. As to the kind of experiment: The compound was tested for inhibition against HIV-III B from C8 166 cell lines. The format is functional, cell-based. The conditions noted are these: Homo sapiens. An outline of the steps:
as §5

Data set [19] relates to CEM-SS. As to the kind of experiment: The compound was tested for inhibition against HIV-1 from CEM-SS cell lines. To be noted: Homo sapiens. It counts as functional, cell-based. An outline of the steps:
as §8

Data set [20] relates to Human immunodeficiency virus 3. As to the kind of experiment: The compound was tested in presence of AZT for Anti-viral activity of compound in C8166 cells infected with HIV-IIIB. The format is functional, organism-based. The conditions noted are these: Human immunodeficiency virus 1, IIIB. An outline of the steps: as §6
Data set [21] deals with C8166. The data set is described as §4. It counts as functional, cell-based. The conditions noted are these: Homo sapiens. An outline of the steps: as §5
In data set [22] the test system is CEM-SS. Described as §7. It counts as functional, cell-based. To be noted: Homo sapiens. The essentials: as §8
The nature of data set [23]: The compound was tested for cytotoxicity against NSO murine cell lines. The format is cell-based. The conditions noted are these: mouse, NSO cells; read-out: TC50 (the source's name). The essentials: as §2

One may read the Ki as a measure of affinity in units of concentration, obtained from inhibition or displacement. In general, IC50 refers to the concentration at which inhibition is half-maximal. In general, EC50 refers to the concentration at which the effect is half-maximal. For `CCC1(c2cccc(C)c2)Oc2ccccc2-n2cccc2C1=O` (stereo not given), the Ki in data set [1] is 1.9 µM; in data set [4], 0.25 µM; in [10] it was 4 µM; in data set [11] it was 0.1 µM; in [16], 0.07 µM; in data set [17], 1.1 µM. Besides, the CC50 in [2], in data set [6], in data set [12] and in data set [15] was greater than 1000 µM in each case. In addition, the CI in data set [3] and in data set [13] was 0.04 in each case. Besides, the IC50 in data set [5] was 52 µM; in data set [9], 119 µM. In addition, the EC50 in data set [7] was determined as 0.011 µM; in data set [8] it was 0.00325 µM; in [9] it was 0.35 µM; in data set [14] it was 0.425 µM.
For the compound `CCC1(c2cc(F)cc(F)c2)Oc2ccccc2-n2cccc2C1=O` (stereo not given), the Ki in [1] was greater than 10 µM; in [4] it was 3 µM; in data set [10], 6.8 µM; in [11], 1.7 µM; in [16], 1.5 µM; in data set [17], 2.7 µM. It took 17.1 µM to reach half-maximal inhibition in data set [5] (IC50).
On to `CCC1(c2ccc(C)cc2)Oc2ccccc2-n2cccc2C1=O` (stereo not given), for which, in data set [16], the Ki was determined as 0.97 µM.
For `CCC1(c2cccs2)Oc2cccnc2-n2cccc2C1=O` (stereo not given), the inhibition constant (Ki) in [1] came to 0.475 µM; in data set [4], 0.09 µM; in [10], 0.43 µM; in data set [11], 0.09 µM; in data set [16], 0.093 µM; in [17], 0.045 µM. Besides, the CC50 in [2] is 30 µM; in [6], 26 µM; in data set [12], 35 µM; in [15] it was 29 µM. Moreover, the IC50 in the data set with C8166 [18] was 20.5 µM; in the data set with CEM-SS [19] it was greater than 2 µM. The compound also registered an EC50 in the data set with CEM-SS [19] of 0.15 µM.
Take `CCC1(c2cccc(C)c2)Oc2cccnc2-n2cccc2C1=O` (stereo not given): the Ki worked out at 1.5 µM in [1]; 0.4 µM in data set [4]; 1.2 µM in data set [10]; 0.044 µM in [11]; 0.021 µM in data set [16]; 0.03 µM in data set [17]. The CC50 in data set [2] amounted to 400 µM; in [6], 410 µM; in data set [12], 400 µM; in [15], 380 µM. The EC50 stood at 0.27 µM in the data set on C8166 [18] and 0.027 µM in the data set on CEM-SS [19]. Also, the values for the IC50 with C8166 [18] and in the data set with CEM-SS [19] were 7.2 µM and greater than 2 µM, respectively.
For `CCC1(c2ccccc2)Oc2cccnc2-n2cccc2C1=O` (stereo not given), the inhibition constant (Ki) in data set [1] turned out to be 1.5 µM; in data set [4] it was 0.07 µM; in data set [10] it was 4 µM; in [11], 0.04 µM; in [16], 0.022 µM; in data set [17], 0.3 µM. Further, the CC50 in data set [2] came out at 13 µM; in data set [6] it was 14 µM; in [12], 10 µM; in [15], 13 µM. Moreover, the CI in data set [3] was 0.303; in [13] it was 0.302. In addition, the EC50 in [8] was determined as 0.00317 µM; with C8166 [18], 0.054 µM; in the data set on CEM-SS [19], 0.069 µM; in [20], 0.017 µM; in data set [14] it was 0.054 µM. The results for the concentration for half-maximal inhibition (IC50) in the data set on C8166 [18] and in the data set with CEM-SS [19] were 6 µM and 3.9 µM, respectively.
With `CCC1(c2cccs2)Oc2ccccc2-n2cccc2C1=O` (stereo not given), the Ki in data set [1] worked out at 0.3 µM; in [4], 0.11 µM; in data set [10], 0.97 µM; in [11], 0.07 µM; in data set [16], 0.03 µM; in [17] it was 0.4 µM. In the data set on CEM-SS [19], the EC50 is 0.115 µM. The compound further registered an IC50 in the data set on CEM-SS [19] of 11 µM.
Consider `CCC1(c2cccc(F)c2)Oc2ccccc2-n2cccc2C1=O` (stereo not given), for which the Ki in data set [1] was 1.5 µM; in [4], 0.4 µM; in data set [10], 4 µM; in [11], 0.16 µM; in data set [16], 0.1 µM; in data set [17] it was 0.07 µM. Besides, the CC50 is 720 µM in [2], 720 µM in data set [6], 710 µM in data set [12] and 720 µM in data set [15]. Besides, the EC50 in the data set with C8166 [21] came to 1.1 µM; in the data set on CEM-SS [22] it was 0.072 µM. In addition, the values for the IC50 in the data set with C8166 [21] and in the data set with CEM-SS [22] were 13.8 µM and 2 µM, respectively.
With `CCC1(c2cccc(OC)c2)Oc2ccccc2-n2cccc2C1=O` (stereo not given), the Ki in data set [1] was greater than 10 µM; in [4], 0.01 µM; in [10], greater than 10 µM; in [11] it was 0.011 µM; in data set [16], 0.06 µM; in [17] it was 0.022 µM. The CC50 in data set [2] was 200 µM; in data set [6], 230 µM; in [12] it was 210 µM; in data set [15], 280 µM. For the same compound, the IC50 was 7 µM in data set [5] and 0.2 µM in data set [9]. Also, the response in data set [9] was half-maximal at 0.04 µM (EC50).
`CCC1(c2ccccc2)Oc2ccccc2-n2cccc2C1=O` (stereo not given): the Ki was greater than 10 µM in [1]; 3.9 µM in data set [4]; greater than 10 µM in [10]; 0.75 µM in data set [11]; 0.19 µM in data set [16]; 7.7 µM in [17]. The CC50 in data set [2] is 32 µM; in [23], 24 µM; in [12], 33 µM; in [15] it was 26 µM. For the same compound, the results for the EC50 in the data set with C8166 [18] and with CEM-SS [19] were 0.8 µM and 0.47 µM, respectively. It took 10 µM to reach half-maximal inhibition in the data set with C8166 [18] (IC50).
